Common to all, as to type: functional
For assay [1], the system named is Staphylococcus aureus. In words: Antibacterial activity was determined against gram positive organism, Staphylococcus aureus H228. Conditions: Staphylococcus aureus; read-out: MIC. Summed up: (§1)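 MIC (µg/mL) by standard microtitration against a panel of 10 Gram-positive and Gram-negative organisms; values averaged from multiple experiments.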
Assay [2] concerns Bacteria. In words: MIC ratio measured as the mean MICs of gram-negative bacteria. Put shortly:
(§2)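 Geometric mean of the microtitration MICs (µg/mL) over the Gram-negative organisms, and separately over the Gram-positive organisms, of the 10-strain panel; individual MICs averaged from multiple experiments.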

A further assay deals with Enterobacter cloacae. In words: Antibacterial activity was determined against gram negative organism, Enterobacter cloacae MA2646. Conditions: Enterobacter cloacae; read-out: MIC.
A further assay deals with Streptococcus pyogenes. In words: Antibacterial activity was determined against gram positive organism, Streptococcus pyogenes C203. As to conditions: Streptococcus pyogenes; read-out: MIC. Summed up:
as §1

The next assay has as its system Klebsiella pneumoniae. In words: Antibacterial activity was determined against gram negative organism, Klebsiella pneumoniae MGH-2. Conditions: Klebsiella pneumoniae; read-out: MIC. Put shortly: as §1
In assay [3] the target is DNA gyrase (Escherichia coli) (UniProt P0AES6+P0AES4). In words: Minimum inhibitory concentration against Escherichia coli DNA-gyrase in supercoiling assay.
The test system of the next assay is Streptococcus pneumoniae. In words: Antibacterial activity was determined against gram positive organism, Streptococcus pneumoniae SV-1. Conditions: Streptococcus pneumoniae; read-out: MIC. Put shortly:
as §1

Another assay concerns Enterococcus faecalis. In words: Antibacterial activity was determined against gram positive organism, Streptococcus faecalis MGH-2. Conditions: Enterococcus faecalis; read-out: MIC. Summed up:
as §1

Assay [4] relates to Staphylococcus aureus. In words: Antibacterial activity was determined against gram positive organism, Staphylococcus aureus UC76. Summed up:
as §1

A further assay relates to Escherichia coli. In words: Antibacterial activity was determined against gram negative organism, Escherichia coli vogel. As to conditions: Escherichia coli; read-out: MIC. Summed up: as §1
For assay [5], the system named is Bacteria. In words: Antibacterial activity was determined against gram negative organism, Providencia rettgeri. M1771. Conditions: Bacteria; read-out: MIC. Summed up: as §1
Another assay deals with Pseudomonas aeruginosa. In words: Antibacterial activity was determined against gram negative organism, Pseudomonas aeruginosa UI-18. As to conditions: Pseudomonas aeruginosa; read-out: MIC. Summed up:
as §1

The test system of assay [6] is Bacteria. In words: MIC ratio measured as the mean MICs of gram-positive bacteria. Put shortly:
as §2

[7] abbreviates: Staphylococcus aureus, read-out: MIC.

Values after ≈ are worked out from the molar mass of the structure shown.

Regarding `CCNCC1CCN(c2c(F)cc3c(=O)c(C(=O)O)cn(CC)c3c2F)C1` (configuration not stated) [MERAFLOXACIN], the MIC with Staphylococcus aureus [1] was 0.1 µg/mL (≈ 0.264 µM); with Enterobacter cloacae, 0.1 µg/mL (≈ 0.264 µM); in the assay with Streptococcus pyogenes, 0.1 µg/mL (≈ 0.264 µM); in the assay on Klebsiella pneumoniae it was 0.2 µg/mL (≈ 0.527 µM); in assay [3] it was 2.5 µg/mL (≈ 6.59 µM); in the assay on Streptococcus pneumoniae, 0.1 µg/mL (≈ 0.264 µM). In addition, the MIC worked out at 0.1 µg/mL (≈ 0.264 µM) in the assay on Enterococcus faecalis; 0.05 µg/mL (≈ 0.132 µM) against Staphylococcus aureus [4]; 0.1 µg/mL (≈ 0.264 µM) in the assay with Escherichia coli; 0.4 µg/mL (≈ 1.05 µM) with Bacteria [5]; 1.6 µg/mL (≈ 4.22 µM) in the assay with Pseudomonas aeruginosa. Besides, the Geometric mean MIC over Gram-negative bacteria (µg/mL) with Bacteria [2] came out at 0.26. Besides, the Ratio in the assay with Bacteria [6] stood at 0.087.
As for `CCn1cc(C(=O)O)c(=O)c2c(N)c(F)c(N3CCNCC3)c(Cl)c21`, the MIC in the assay on Staphylococcus aureus [1] amounted to 3.1 µg/mL (≈ 8.41 µM); in the assay on Enterobacter cloacae, 0.4 µg/mL (≈ 1.08 µM); with Streptococcus pyogenes, 3.1 µg/mL (≈ 8.41 µM); in the assay with Klebsiella pneumoniae it was 0.4 µg/mL (≈ 1.08 µM); in assay [3] it was 5 µg/mL (≈ 13.6 µM); in the assay with Streptococcus pneumoniae, 3.1 µg/mL (≈ 8.41 µM). The MIC was 6.3 µg/mL (≈ 17.1 µM) in the assay with Enterococcus faecalis; 0.4 µg/mL (≈ 1.08 µM) in the assay with Staphylococcus aureus [4] (setting [7]); 0.2 µg/mL (≈ 0.542 µM) with Escherichia coli; 1.6 µg/mL (≈ 4.34 µM) in the assay on Bacteria [5]; 6.3 µg/mL (≈ 17.1 µM) in the assay on Pseudomonas aeruginosa. In addition, in the assay on Bacteria [2], the Geometric mean MIC over Gram-negative bacteria (µg/mL) is 0.79. In addition, the “Geometric mean MIC over Gram-positive bacteria (µg/mL)” value in the assay on Bacteria [6] is 2.37.
Turning to `CCn1cc(C(=O)O)c(=O)c2c(N)c(F)c(N3CC(C)NC(C)C3)c(Cl)c21` (configuration not stated), the MIC in the assay on Staphylococcus aureus [1] amounted to 3.1 µg/mL (≈ 7.81 µM); in the assay on Enterobacter cloacae, 1.6 µg/mL (≈ 4.03 µM); in the assay with Streptococcus pyogenes, 25 µg/mL (≈ 63 µM); in the assay with Klebsiella pneumoniae, 6.3 µg/mL (≈ 15.9 µM); in assay [3], 7.5 µg/mL (≈ 18.9 µM); with Streptococcus pneumoniae, 25 µg/mL (≈ 63 µM). Besides, the MIC was found to be 12.5 µg/mL (≈ 31.5 µM) with Enterococcus faecalis; 1.6 µg/mL (≈ 4.03 µM) with Staphylococcus aureus [4] (setting [7]); 1.6 µg/mL (≈ 4.03 µM) with Escherichia coli; 6.3 µg/mL (≈ 15.9 µM) in the assay on Bacteria [5]; 12.5 µg/mL (≈ 31.5 µM) in the assay with Pseudomonas aeruginosa. For the same compound, in the assay on Bacteria [2], the Geometric mean MIC over Gram-negative bacteria (µg/mL) worked out at 4.18. Besides, the “Geometric mean MIC over Gram-positive bacteria (µg/mL)” value with Bacteria [6] is 8.27.
`CCn1cc(C(=O)O)c(=O)c2c(O)c(F)c(N3CCC(N)C3)c(F)c21` (configuration not stated): the MIC in the assay on Staphylococcus aureus [1] worked out at 1.6 µg/mL (≈ 4.53 µM); in the assay on Enterobacter cloacae it was 0.2 µg/mL (≈ 0.566 µM); in the assay on Streptococcus pyogenes, 1.6 µg/mL (≈ 4.53 µM); with Klebsiella pneumoniae it was 0.4 µg/mL (≈ 1.13 µM); in [3], 2.5 µg/mL (≈ 7.08 µM); with Streptococcus pneumoniae, 1.6 µg/mL (≈ 4.53 µM). The MIC in the assay on Enterococcus faecalis came out at 3.1 µg/mL (≈ 8.77 µM); with Staphylococcus aureus [4] (setting [7]), 0.2 µg/mL (≈ 0.566 µM); in the assay on Escherichia coli it was 0.2 µg/mL (≈ 0.566 µM); in the assay with Bacteria [5], 0.4 µg/mL (≈ 1.13 µM); with Pseudomonas aeruginosa, 0.8 µg/mL (≈ 2.26 µM). The Geometric mean MIC over Gram-negative bacteria (µg/mL) with Bacteria [2] amounted to 0.35. Further, the “Geometric mean MIC over Gram-positive bacteria (µg/mL)” value in the assay with Bacteria [6] is reported as 1.2.
For `NC1CCN(c2c(F)cc3c(=O)c(C(=O)O)cn(C4CC4)c3c2Cl)C1` (stereo in doubt; 1h-4), the Geometric mean MIC over Gram-negative bacteria (µg/mL) in the assay with Bacteria [2] was 0.029. The compound also showed an MIC in assay [3] of 0.5 µg/mL (≈ 1.37 µM).
In the case of `CCn1cc(C(=O)O)c(=O)c2cc(F)c(N3CCNC(C)C3)c(F)c21` (configuration not stated) [LOMEFLOXACIN], the MIC in the assay on Staphylococcus aureus [1] was 1.6 µg/mL (≈ 4.55 µM); in the assay with Enterobacter cloacae it was 0.1 µg/mL (≈ 0.285 µM); with Streptococcus pyogenes it was 3.1 µg/mL (≈ 8.82 µM); with Klebsiella pneumoniae it was 0.2 µg/mL (≈ 0.569 µM); in assay [3], 2.5 µg/mL (≈ 7.12 µM); in the assay with Streptococcus pneumoniae it was 1.6 µg/mL (≈ 4.55 µM). Moreover, the MIC came out at 3.1 µg/mL (≈ 8.82 µM) in the assay with Enterococcus faecalis; 0.4 µg/mL (≈ 1.14 µM) against Staphylococcus aureus [4]; 0.1 µg/mL (≈ 0.285 µM) in the assay on Escherichia coli; 0.4 µg/mL (≈ 1.14 µM) with Bacteria [5]; 1.6 µg/mL (≈ 4.55 µM) in the assay with Pseudomonas aeruginosa. In addition, the Geometric mean MIC over Gram-negative bacteria (µg/mL) in the assay with Bacteria [2] stood at 0.26. The “Geometric mean MIC over Gram-positive bacteria (µg/mL)” value with Bacteria [6] was determined as 1.58.
For the compound `CCn1cc(C(=O)O)c(=O)c2cc(F)c(N3CCNC(C)C3)cc21` (configuration not stated), the MIC with Staphylococcus aureus [1] stood at 1.6 µg/mL (≈ 4.8 µM); with Enterobacter cloacae it was 0.1 µg/mL (≈ 0.3 µM); with Streptococcus pyogenes, 1.6 µg/mL (≈ 4.8 µM); in the assay with Klebsiella pneumoniae it was 0.2 µg/mL (≈ 0.6 µM); in assay [3], 2.5 µg/mL (≈ 7.5 µM); in the assay on Streptococcus pneumoniae it was 1.6 µg/mL (≈ 4.8 µM). Besides, the MIC came to 1.6 µg/mL (≈ 4.8 µM) in the assay with Enterococcus faecalis; 0.2 µg/mL (≈ 0.6 µM) against Staphylococcus aureus [4]; 0.1 µg/mL (≈ 0.3 µM) in the assay with Escherichia coli; 0.2 µg/mL (≈ 0.6 µM) with Bacteria [5]; 1.6 µg/mL (≈ 4.8 µM) in the assay on Pseudomonas aeruginosa. Besides, the Geometric mean MIC over Gram-negative bacteria (µg/mL) with Bacteria [2] amounted to 0.23. For the same compound, the “Geometric mean MIC over Gram-positive bacteria (µg/mL)” value in the assay with Bacteria [6] came to 1.05.
For `NC1CCN(c2c(F)cc3c(=O)c(C(=O)O)cn(C4CC4)c3c2Cl)C1` (stereo in doubt; 1f-4), the Geometric mean MIC over Gram-negative bacteria (µg/mL) with Bacteria [2] came to 0.057. Further, the MIC in assay [3] amounted to 0.25 µg/mL (≈ 0.683 µM).

These data come from ChEMBL document CHEMBL1125826, “Synthesis and biological activity of 5-amino- and 5-hydroxyquinolones, and the overwhelming influence of the remote N1-substituent in determining the structure-activity relationship” (1991).
